In brackets after ≈: the same amount, converted by molar mass. Activity calls are given as the source filed them. No cut-off for these calls is given here.
Tests used:
Staphylococcus aureus [1] = assay: Antibacterial activity against methicillin-resistant Staphylococcus aureus isolate CBD 635; format: functional
Summary of the method: (§1)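 MIC against S. aureus strains was run by an earlier published procedure, tested in triplicate. Values were averaged and expressed as µg/ml of compound.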

Bartonella vinsonii = assay: Antibacterial activity against Bartonella vinsonii ATCC VR152 at 20 ug per disc after 7 days by Kirby-Bauer disc diffusion assay; format: functional; details: ATCC VR152, 168 h, read-out: DIZ
Summary of the method: (§2)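 Each paper disk was loaded with 20 µl of a 1 mg/ml solution, dried for 20 min and stored desiccated at 4 °C. Growth from 4-day plates was suspended in heart infusion broth to McFarland 2.0 and swabbed onto chocolate agar (heart infusion agar base with 5% bovine hemoglobin). Plates were incubated 1 week at 37 °C in 5% CO2. Zone diameter was read to the nearest mm, in triplicate and averaged.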

Bartonella quintana = assay: Antibacterial activity against Bartonella quintana ATCC VR358 at 20 ug per disc after 7 days by Kirby-Bauer disc diffusion assay; format: functional; details: ATCC VR358, 168 h, read-out: DIZ; summary of the method: as §2
Bartonella elizabethae = assay: Antibacterial activity against Bartonella elizabethae F9251 at 20 ug per disc after 7 days by Kirby-Bauer disc diffusion assay; format: functional; details: F9251, 168 h, read-out: DIZ; summary of the method: as §2
Staphylococcus aureus [2] = assay: Antibacterial activity against methicillin-resistant Staphylococcus aureus isolate CBD 635 at 50 ug per disc by Kirby-Bauer disc diffusion assay; format: functional; details: read-out: DIZ
Summary of the method: (§3)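 Kirby-Bauer disk diffusion with 50 µg compound per 6 mm paper disk. Organisms were grown and plated by an earlier method. The zone-of-inhibition diameter was recorded to the nearest mm and averaged over three independent experiments. No zone was reported as 6 mm, the disk diameter.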

Enterococcus faecalis = assay: Antibacterial activity against Enterococcus faecalis DS16 at 50 ug per disc by Kirby-Bauer disc diffusion assay; format: functional; details: read-out: DIZ
Summary of the method: (§4)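 Disks carried 50 µg of compound. Zone diameter was measured to the nearest mm and averaged over three independent experiments. A value of 6 mm, the disk diameter, was recorded where no inhibition was seen.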

Escherichia coli [3] = assay: Antibacterial activity against Escherichia coli DH5alpha at 50 ug per disc by Kirby-Bauer disc diffusion assay; format: functional; details: DH5[alpha], read-out: DIZ; summary of the method: as §4
[4] = Antibacterial activity against Bartonella henselae Houston-1 infected in human HMEC1 cells assessed as intracellular bacterial load at 1 ug/mL incubated for 96 hrs followed by compound washout measured after 7 days relative to control; format: functional, Bartonella henselae str. Houston-1
Summary of the method: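 HMEC-1 cells grown in MCDB131 with 10% FBS, EGF and hydrocortisone were infected with B. henselae Houston-1 at MOI 100 for 4 h. Extracellular bacteria were killed with gentamicin (200 µg/ml, 1 h), then compound was added at 0.1 or 1.0 µg/ml for 96 h. After washing, cells were lysed with 0.1% saponin and lysates plated on chocolate agar for 7 days. CFU are given as a percentage of the media-only control.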

Staphylococcus aureus [5] = assay: Antibacterial activity against methicillin-resistant Staphylococcus aureus ATCC 43300; format: functional; summary of the method: as §1
[6] = Antibacterial activity against Bartonella henselae ATCC 49882 after 7 days by agar dilution method; format: functional, Bartonella henselae str. Houston-1; details: ATCC 49882, 168 h
Summary of the method: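 Agar dilution on chocolate agar containing compound at 10.0, 1.0 and 0.1 µg/ml, with 2-fold steps at and below 1.0 µg/ml for compounds active there. Controls were DMSO-only and drug-free plates. 25 µl of a McFarland 2.0 suspension in heart infusion broth was spotted and incubated 7 days at 37 °C in 5% CO2. Growth was scored +/− on duplicate plates; triplicate results were averaged.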

Bacillus anthracis = assay: Antibacterial activity against Bacillus anthracis sterne at 50 ug per disc by Kirby-Bauer disc diffusion assay; format: functional; details: read-out: DIZ; summary of the method: as §3
Staphylococcus aureus [7] = assay: Antibacterial activity against methicillin-susceptible Staphylococcus aureus SH1000; format: functional
Summary of the method: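 MIC in µg/ml, tested in triplicate and averaged, with ciprofloxacin as positive control.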

[8] = Antibacterial activity against Bartonella henselae ATCC 49882 at 20 ug per disc after 7 days by Kirby-Bauer disc diffusion assay; format: functional, Bartonella henselae str. Houston-1; details: ATCC 49882, 168 h, read-out: DIZ; summary of the method: as §2
Escherichia coli [9] = assay: Inhibition of Escherichia coli DNA gyrase-mediated formation of supercoiled form of pUC19 at 1 to 100 ug/mL by gel electrophoresis
Summary of the method: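 Relaxed circular pUC19 was incubated with purified E. coli DNA gyrase and compound for 1 h at 37 °C. Relaxed and supercoiled DNA were resolved and quantified by gel electrophoresis.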

Bartonella henselae = assay: Antibacterial activity against Bartonella henselae infected in african green monkey Vero cells by immunofluorescence staining; format: functional
Staphylococcus aureus [10] = assay: Antibacterial activity against methicillin-susceptible Staphylococcus aureus SH1000 at 2.5 fold MIC by serial dilution method; format: functional
Summary of the method: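 Tryptic soy agar contained compound at 1x, 1.5x, 2.0x or 2.5x the measured MSSA MIC. Cells from 1 ml of an overnight MSSA broth culture were pelleted, resuspended in 100 µl TSB and spread with glass beads. Inoculum cfu was counted by serial dilution onto drug-free agar. Total colonies from at least 3 replicates are reported; frequency is colonies divided by total inoculum.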

| SMILES | MIC (Staphylococcus aureus [1]) [µg/mL] | zone of inhibition at 20 µg/disc (Bartonella vinsonii) [mm] | zone of inhibition at 20 µg/disc (Bartonella quintana) [mm] | zone of inhibition at 20 µg/disc (Bartonella elizabethae) [mm] | zone of inhibition at 50 µg/disc (Staphylococcus aureus [2]) [mm] | zone of inhibition at 50 µg/disc (Enterococcus faecalis) [mm] | zone of inhibition at 50 µg/disc (Escherichia coli [3]) [mm] | Activity [4] | MIC (Staphylococcus aureus [5]) [µg/mL] | MIC [6] [µg/mL] | zone of inhibition at 50 µg/disc (Bacillus anthracis) [mm] | MIC (Staphylococcus aureus [7]) [µg/mL] | zone of inhibition at 20 µg/disc [8] [mm] | gyrase inhibition (active/inactive) (Escherichia coli [9]) | MIC (Bartonella henselae) [µg/mL] | CFU/ml (Staphylococcus aureus [10]) |
| --- | --- | --- | --- | --- | --- | --- | --- | --- | --- | --- | --- | --- | --- | --- | --- | --- |
| CCCC(=O)N1CCN(c2cc3c(cc2F)c(=O)c(C(=O)O)cn3C2CC2)CC1 | > 100 | 44 | 29 | 42 | 6 | 40 | 48 | <=10% | > 100 | 0.5 (≈ 1.25 µM) | 86 | > 100 | 34 | – | – | – |
| CCCCCCC(=O)N1CCN(c2cc3c(cc2F)c(=O)c(C(=O)O)cn3C2CC2)CC1 | > 100 | 22 | 20 | 20 | 30 | 36 | 45 | – | > 100 | 10 (≈ 22.5 µM) | 71 | 25 (≈ 56.4 µM) | 28 | – | – | – |
| O=C(O)c1cn(C2CC2)c2cc(N3CCN(C(=O)c4ccccc4)CC3)c(F)cc2c1=O | > 100 | 12 | 7 | 13 | 6 | 6 | 6 | – | > 100 | 0.2 (≈ 0.459 µM) | 49 | 25 (≈ 57.4 µM) | 21 | – | – | – |
| CC(CC(=O)N1CCN(c2cc3c(cc2F)c(=O)c(C(=O)O)cn3C2CC2)CC1)CC(C)(C)C (stereo not drawn) | > 100 | 10 | 7 | 8 | 35 | 25 | 6 | – | > 100 | 1 (≈ 2.12 µM) | 80 | 25 (≈ 53 µM) | 15 | Active | – | – |
| C[C@H]1COc2c(N3CCN(C)CC3)c(F)cc3c(=O)c(C(=O)O)cn1c23.C[C@H]1COc2c(N3CCN(C)CC3)c(F)cc3c(=O)c(C(=O)O)cn1c23.O [LEVOFLOXACIN] | – | – | – | – | – | – | – | – | – | – | – | – | – | – | 0.84 | – |
| CCC(=O)N1CCN(c2cc3c(cc2F)c(=O)c(C(=O)O)cn3C2CC2)CC1 | > 100 | 60 | 58 | 57 | 20 | 46 | 57 | <=10% | > 100 | 0.5 (≈ 1.29 µM) | 86 | 40 (≈ 103 µM) | 56 | Active | – | 0 |
| CCCCCC(=O)N1CCN(c2cc3c(cc2F)c(=O)c(C(=O)O)cn3C2CC2)CC1 | > 100 | 21 | 30 | 30 | 36 | 38 | 30 | – | 25 (≈ 58.2 µM) | 5 (≈ 11.6 µM) | 77 | 20 (≈ 46.6 µM) | 31 | Active | – | – |
| CCCCC(=O)N1CCN(c2cc3c(cc2F)c(=O)c(C(=O)O)cn3C2CC2)CC1 | > 100 | 57 | 35 | 35 | 30 | 39 | 47 | – | 1 (≈ 2.41 µM) | 5 (≈ 12 µM) | 80 | 7.5 (≈ 18.1 µM) | 38 | – | – | – |
| CCCCCCCCC(=O)N1CCN(c2cc3c(cc2F)c(=O)c(C(=O)O)cn3C2CC2)CC1 | > 100 | 14 | 11 | 12 | 22 | 23 | 30 | – | 10 (≈ 21.2 µM) | 10 (≈ 21.2 µM) | 55 | 10 (≈ 21.2 µM) | 6 | – | – | – |
| CCCC(CCC)C(=O)N1CCN(c2cc3c(cc2F)c(=O)c(C(=O)O)cn3C2CC2)CC1 | > 100 | 6 | 6 | 6 | 6 | 26 | 6 | – | > 100 | 5 (≈ 10.9 µM) | 72 | 10 (≈ 21.9 µM) | 14 | – | – | – |
| CCCCCCCC(=O)N1CCN(c2cc3c(cc2F)c(=O)c(C(=O)O)cn3C2CC2)CC1 | > 100 | 15 | 14 | 14 | 6 | 29 | 6 | – | 25 (≈ 54.6 µM) | 10 (≈ 21.9 µM) | 65 | 25 (≈ 54.6 µM) | 16 | – | – | – |
| CC(C)(C)C(=O)N1CCN(c2cc3c(cc2F)c(=O)c(C(=O)O)cn3C2CC2)CC1 | > 100 | 36 | 33 | 36 | 22 | 44 | 51 | – | > 100 | – | 80 | 7.5 (≈ 18.1 µM) | 40 | Active | – | – |
| CC1COc2c(N3CCN(C)CC3)c(F)cc3c(=O)c(C(=O)O)cn1c23 (stereo not drawn) [OFLOXACIN] | – | – | – | – | – | – | – | – | – | – | – | – | – | – | 5.6 (≈ 15.5 µM) | – |
| C[C@@H]1CN(c2c(F)c(N)c3c(=O)c(C(=O)O)cn(C4CC4)c3c2F)C[C@H](C)N1 [SPARFLOXACIN] | – | – | – | – | – | – | – | – | – | – | – | – | – | – | 6.4 (≈ 16.3 µM) | – |
| CCC(CC)C(=O)N1CCN(c2cc3c(cc2F)c(=O)c(C(=O)O)cn3C2CC2)CC1 | > 100 | 25 | 17 | 26 | 30 | 22 | 39 | – | 1 (≈ 2.33 µM) | 5 (≈ 11.6 µM) | 81 | > 100 | 33 | – | – | – |
| O=C(O)c1cn(C2CC2)c2cc(N3CCNCC3)c(F)cc2c1=O [CIPROFLOXACIN] | – | 58 | 6 | 58 | 6 | 31 | 43 | <=10% | 15 (≈ 45.3 µM) | 0.5 (≈ 1.51 µM) | 42 | 10 (≈ 30.2 µM) | 56 | – | 15.2 (≈ 45.9 µM) | 551 |
| CCCCC(CC)C(=O)N1CCN(c2cc3c(cc2F)c(=O)c(C(=O)O)cn3C2CC2)CC1 (stereo not drawn) | > 100 | 15 | 6 | 12 | 26 | 28 | 6 | – | > 100 | – | 65 | 10 (≈ 21.9 µM) | 12 | – | – | – |
